Results as given in ChEMBL document CHEMBL1287787, “Design and synthesis of disubstituted thiophene and thiazole based inhibitors of JNK” (Bioorg Med Chem Lett, 2010).

Experiments:
[1] = biological target: Mitogen-activated protein kinase 8 (Homo sapiens, UniProt P45983); test: Inhibition of recombinant JNK1 after 60 mins by TR-FRET assay
[2] = biological target: Mitogen-activated protein kinase 9 (Homo sapiens, UniProt P45984); test: Inhibition of recombinant JNK2 after 60 mins by TR-FRET assay
[3] = biological target: Mitogen-activated protein kinase 10 (Homo sapiens, UniProt P53779); test: Inhibition of recombinant JNK3 after 60 mins by TR-FRET assay
[4] = Metabolic stability in mouse liver microsomes assessed as compound remaining after 30 mins; assay type: ADME, Microsome; conditions: read-out: Stability
Method in brief: (§1)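 Test compound incubated with mouse or human liver microsomes for 30 min. Read-out is the percent of parent compound remaining at the end of the incubation.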

[5] = Metabolic stability in human liver microsomes assessed as compound remaining after 30 mins; assay type: ADME, Microsome; conditions: read-out: Stability; method in brief: as §1
[6] = biological target: Mitogen-activated protein kinase 1 (Homo sapiens, UniProt P28482); test: Inhibition of recombinant Erk2 after 60 mins by TR-FRET assay
[7] = biological target: Mitogen-activated protein kinase 14 (Homo sapiens, UniProt Q16539); test: Inhibition of recombinant p38alpha after 60 mins by TR-FRET assay
MDR1 = test: Permeability from apical to basolateral side of MDCK cells expressing MDR1 after 120 mins; assay type: ADME, cell-based, Canis lupus familiaris; conditions: dog, read-out: permeability

Sequence of Mitogen-activated protein kinase 14 (Q16539 whole entry): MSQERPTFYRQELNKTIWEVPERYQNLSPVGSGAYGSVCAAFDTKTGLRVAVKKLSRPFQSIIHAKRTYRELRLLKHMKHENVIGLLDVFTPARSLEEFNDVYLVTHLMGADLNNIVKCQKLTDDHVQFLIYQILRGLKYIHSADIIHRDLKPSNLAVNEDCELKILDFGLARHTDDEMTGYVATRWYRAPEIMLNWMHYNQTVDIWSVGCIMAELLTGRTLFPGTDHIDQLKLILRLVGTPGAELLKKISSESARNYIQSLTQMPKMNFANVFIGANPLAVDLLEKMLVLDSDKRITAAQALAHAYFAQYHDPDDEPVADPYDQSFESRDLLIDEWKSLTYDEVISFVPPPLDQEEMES
Sequence of Mitogen-activated protein kinase 9 (P45984 whole entry): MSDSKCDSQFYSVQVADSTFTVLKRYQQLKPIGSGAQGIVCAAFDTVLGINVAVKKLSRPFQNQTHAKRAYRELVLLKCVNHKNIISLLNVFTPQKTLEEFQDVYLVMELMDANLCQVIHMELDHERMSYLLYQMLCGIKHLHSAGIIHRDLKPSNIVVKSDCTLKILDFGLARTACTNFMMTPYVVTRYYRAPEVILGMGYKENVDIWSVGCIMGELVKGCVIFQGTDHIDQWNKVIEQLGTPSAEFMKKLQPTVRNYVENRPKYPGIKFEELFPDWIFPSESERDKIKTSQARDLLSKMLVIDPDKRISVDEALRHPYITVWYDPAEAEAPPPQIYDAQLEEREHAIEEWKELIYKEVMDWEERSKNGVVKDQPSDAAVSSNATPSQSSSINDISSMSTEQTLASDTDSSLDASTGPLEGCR
Sequence of Mitogen-activated protein kinase 1 (P28482 whole entry): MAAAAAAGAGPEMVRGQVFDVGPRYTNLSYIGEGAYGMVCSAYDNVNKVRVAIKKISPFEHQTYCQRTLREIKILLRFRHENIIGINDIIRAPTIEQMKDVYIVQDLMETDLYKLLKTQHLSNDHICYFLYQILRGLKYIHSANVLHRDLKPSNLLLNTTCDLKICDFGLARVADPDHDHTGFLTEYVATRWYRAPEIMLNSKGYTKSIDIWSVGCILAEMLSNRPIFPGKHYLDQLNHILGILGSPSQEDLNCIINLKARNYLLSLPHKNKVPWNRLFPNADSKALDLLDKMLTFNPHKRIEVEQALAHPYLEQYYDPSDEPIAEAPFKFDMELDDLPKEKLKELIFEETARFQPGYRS
Sequence of Mitogen-activated protein kinase 8 (P45983 whole entry): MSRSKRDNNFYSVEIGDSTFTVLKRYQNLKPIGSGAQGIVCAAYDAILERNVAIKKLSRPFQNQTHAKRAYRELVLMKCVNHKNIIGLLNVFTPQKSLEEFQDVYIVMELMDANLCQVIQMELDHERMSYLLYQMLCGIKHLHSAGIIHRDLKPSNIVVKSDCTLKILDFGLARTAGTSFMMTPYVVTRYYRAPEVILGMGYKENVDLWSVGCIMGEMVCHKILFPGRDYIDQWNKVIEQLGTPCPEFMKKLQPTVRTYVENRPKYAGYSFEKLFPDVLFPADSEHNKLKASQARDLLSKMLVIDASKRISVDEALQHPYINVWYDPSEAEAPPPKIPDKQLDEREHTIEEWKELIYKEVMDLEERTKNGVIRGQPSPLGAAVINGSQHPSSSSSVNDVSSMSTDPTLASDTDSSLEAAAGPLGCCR
Sequence of Mitogen-activated protein kinase 10 (P53779 whole entry): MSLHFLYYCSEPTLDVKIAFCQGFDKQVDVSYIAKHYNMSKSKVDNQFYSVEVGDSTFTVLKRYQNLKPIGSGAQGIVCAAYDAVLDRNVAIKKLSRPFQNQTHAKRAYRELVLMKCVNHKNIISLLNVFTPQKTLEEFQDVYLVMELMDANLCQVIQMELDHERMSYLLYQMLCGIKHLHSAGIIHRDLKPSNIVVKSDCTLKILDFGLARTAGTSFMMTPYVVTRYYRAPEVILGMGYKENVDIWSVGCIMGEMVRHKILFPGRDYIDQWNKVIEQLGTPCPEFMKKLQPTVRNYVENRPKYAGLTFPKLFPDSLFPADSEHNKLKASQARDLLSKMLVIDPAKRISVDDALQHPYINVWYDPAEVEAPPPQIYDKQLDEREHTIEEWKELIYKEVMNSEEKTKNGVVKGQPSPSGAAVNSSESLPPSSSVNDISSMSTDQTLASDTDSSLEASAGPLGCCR

| SMILES | IC50 [1] [µM] | IC50 [2] [µM] | IC50 [3] [µM] | remaining at 0.5 h [4] [%] | remaining at 0.5 h [5] [%] | IC50 [6] [µM] | IC50 [7] [µM] | Papp A→B at 2 h (MDR1) [×10⁻⁶ cm/s] |
| --- | --- | --- | --- | --- | --- | --- | --- | --- |
| COc1ccc(CC(=O)Nc2ccsc2-c2c[nH]c(C)n2)cc1 | 23.4 | > 50 | 27 | 0 | 17 | > 50 | > 50 | 33.8 |
| Cc1nc(-c2sccc2NC(=O)Cc2cccc3ccccc23)n(C)n1 | 30.3 | > 50 | 31.5 | 1 | 1 | – | – | – |
| CC(=O)c1sccc1NC(=O)Cc1ccccc1 | 6.3 | > 50 | 17 | – | – | – | – | – |
| COc1ccc(CC(=O)Nc2ccsc2N2CCOC2=O)cc1 | > 50 | > 50 | 37 | 26 | 83 | – | – | 26 |
| CCOC(=O)c1sccc1NC(=O)Cc1ccccc1 | 0.3 | 46.6 | 0.7 | – | – | – | – | – |
| Cc1nccnc1NC(=O)Cc1cccc2ccccc12 | – | > 50 | > 50 | – | – | – | – | – |
| COC(=O)c1sccc1NC(=O)Cc1ccc(-n2ccnc2)cc1 | 1 | > 50 | 1.6 | – | – | – | – | – |
| COC(=O)c1scnc1NC(=O)Cc1cccc2ccccc12 | > 50 | > 50 | > 50 | – | – | – | – | – |
| O=C(Cc1cccc2ccccc12)Nc1ccsc1-n1ccnc1 | 26.9 | > 50 | 9 | 0 | 17 | – | – | – |
| Cc1nnc(-c2sccc2NC(=O)Cc2cccc3ccccc23)o1 | 1.8 | 16.3 | 2.1 | 0 | 4 | – | – | – |
| COC(=O)c1cnccc1NC(=O)Cc1cccc2ccccc12 | 6.4 | 23.6 | 6.5 | – | – | – | – | – |
| COc1ccc(CC(=O)Nc2ccsc2-n2cncn2)cc1 | 43.6 | > 50 | 45.6 | – | – | – | – | – |
| COC(=O)c1sccc1NC(=O)Cc1ccc(-c2ccncc2)cc1 | 0.46 | > 50 | 0.69 | – | – | – | – | – |
| C/C(=N/O)c1sccc1NC(=O)Cc1ccccc1 | – | – | 29 | – | – | – | – | – |
| COC(=O)c1sccc1NC(=O)Cc1cccc2ncccc12 | 0.3 | 3 | 0.61 | – | – | – | – | – |
| COCCNC(=O)c1sccc1NC(=O)Cc1ccccc1 | 2.3 | > 50 | 3.8 | – | – | – | – | – |
| COC(=O)c1n[nH]cc1NC(=O)Cc1cccc2ccccc12 | 2.1 | 26.7 | 5.4 | – | – | > 50 | > 50 | – |
| COC(=O)c1nnsc1NC(=O)Cc1cccc2ccccc12 | > 50 | > 50 | > 50 | – | – | – | – | – |
| COC(=O)c1sccc1NC(=O)Cc1ccccc1-c1c[nH]nn1 | 7 | 35 | 12.6 | – | – | – | – | – |
| COc1ccc(CC(=O)Nc2ccsc2-n2nccn2)cc1 | 0.83 | 5 | 1.5 | 1 | 0 | – | – | 15 |
| COC(=O)c1cccnc1NC(=O)Cc1cccc2ccccc12 | > 50 | > 50 | > 50 | – | – | – | – | – |
| NC(=O)c1sccc1NC(=O)Cc1ccccc1 | 2.6 | > 50 | 4.4 | – | – | – | – | – |
| COc1ccc(CC(=O)Nc2ccsc2-c2ncco2)cc1 | – | 11.9 | – | 9 | 14 | – | – | – |
| COC(=O)c1sccc1NC(=O)Cc1cccs1 | – | 21.4 | – | – | – | – | – | – |
| COC(=O)c1cscc1NC(=O)Cc1cccc2ccccc12 | 0.89 | 9.9 | 0.9 | – | – | – | – | – |

| SMILES | IC50 [1] [µM] | IC50 [2] [µM] | IC50 [3] [µM] | remaining at 0.5 h [4] [%] | remaining at 0.5 h [5] [%] | IC50 [6] [µM] | IC50 [7] [µM] | Papp A→B at 2 h (MDR1) [×10⁻⁶ cm/s] |
| --- | --- | --- | --- | --- | --- | --- | --- | --- |
| COC(=O)c1sccc1NC(=O)Cc1ccc(OC)cc1 | 0.8 | 14.1 | 1 | – | – | – | – | – |
| Cc1ccncc1NC(=O)Cc1cccc2ccccc12 | > 50 | > 50 | > 50 | – | – | – | – | – |
| Cn1ccc(-c2sccc2NC(=O)Cc2cccc3ccccc23)n1 | 24.1 | > 50 | 42.5 | 0 | 0 | – | – | – |
| O=C(Cc1cccc2ccccc12)Nc1ccsc1-c1nnco1 | 3.2 | 27.1 | 5.3 | 1 | 7 | – | – | – |
| COC(=O)c1sccc1NC(=O)Cc1cccc2ccccc12 | 0.4 | 14.6 | 1.5 | – | – | – | – | – |
| O=C(Cc1cccc2ccccc12)Nc1ccsc1-c1ncn[nH]1 | 0.53 | 3 | 0.92 | 1 | 11 | – | – | – |
| COc1ccc(CC(=O)Nc2ccsc2-c2cn(C)cn2)cc1 | 23.9 | > 50 | 31 | 1 | 49 | > 50 | > 50 | 7 |
| COCCN(C)C(=O)c1sccc1NC(=O)Cc1ccccc1 | – | > 50 | > 50 | – | – | – | – | – |
| COC(=O)c1sccc1NC(=O)Cc1ccc(C(F)(F)F)cc1 | 2 | > 50 | 6.9 | – | – | – | – | – |
| COC(=O)c1sccc1NC(=O)Cc1ccncc1 | 6.6 | > 50 | 17.2 | – | – | – | – | – |
| COC(=O)c1sccc1NC(=O)Cc1cccc2cnccc12 | 0.27 | 3.1 | 0.61 | – | – | > 50 | > 50 | – |
| CC(C)OC(=O)c1sccc1NC(=O)Cc1ccccc1 | 0.5 | 47.7 | 1.4 | – | – | – | – | – |
| COc1ccc(CC(=O)Nc2ccsc2-c2nc(C(F)(F)F)n[nH]2)cc1 | 3.4 | 15 | 5.9 | 8 | 71 | > 50 | > 50 | – |
| COC(=O)c1sccc1NC(=O)Cc1ccc2ccccc2c1 | 0.6 | > 50 | 3.9 | – | – | – | – | – |
| O=C(Cc1ccccc1)Nc1ccsc1CO | – | – | > 50 | – | – | – | – | – |
| Cc1n[nH]c(-c2sccc2NC(=O)Cc2cccc3ccccc23)n1 | 0.25 | 2.4 | 0.55 | 1 | 1 | – | – | – |
| COC(=O)c1nonc1NC(=O)Cc1cccc2ccccc12 | > 50 | > 50 | > 50 | – | – | – | – | – |
| CCOC(=O)c1c(C)nsc1NC(=O)Cc1cccc2ccccc12 | > 50 | > 50 | > 50 | – | – | – | – | – |
| O=C(Cc1cccc2ccccc12)Nc1ccsc1-c1cc[nH]n1 | – | > 50 | – | 0 | 5 | – | – | – |
| COC(=O)c1sccc1NC(=O)Cc1ccccc1 | 0.7 | 22.8 | 2.7 | – | – | – | – | – |
| COc1ccc(CC(=O)Nc2ccsc2-c2nc(N)n[nH]2)cc1 | – | 8.7 | – | 44 | 87 | > 50 | > 50 | 24.3 |
| Cc1cc(-c2sccc2NC(=O)Cc2cccc3ccccc23)n[nH]1 | – | 1.5 | – | 1 | 2 | – | – | – |
| C=C(C)c1sccc1NC(=O)Cc1ccccc1 | – | – | > 50 | – | – | – | – | – |
| COC(=O)c1ccccc1NC(=O)Cc1cccc2ccccc12 | 2.1 | 13.1 | 1.7 | – | – | – | – | – |
